This is an account of results in article PMC5935190 (Drug Design, Development and Therapy, 2018).

In brackets after ≈: the same amount, converted by molar mass. Entries after “also recorded” stand apart in the source; their conditions may differ.

For one data set, the target named is T1, M. tuberculosis BioA (Mycobacterium tuberculosis, UniProt P9WQ81).
T1 sequence (P9WQ81 1-437): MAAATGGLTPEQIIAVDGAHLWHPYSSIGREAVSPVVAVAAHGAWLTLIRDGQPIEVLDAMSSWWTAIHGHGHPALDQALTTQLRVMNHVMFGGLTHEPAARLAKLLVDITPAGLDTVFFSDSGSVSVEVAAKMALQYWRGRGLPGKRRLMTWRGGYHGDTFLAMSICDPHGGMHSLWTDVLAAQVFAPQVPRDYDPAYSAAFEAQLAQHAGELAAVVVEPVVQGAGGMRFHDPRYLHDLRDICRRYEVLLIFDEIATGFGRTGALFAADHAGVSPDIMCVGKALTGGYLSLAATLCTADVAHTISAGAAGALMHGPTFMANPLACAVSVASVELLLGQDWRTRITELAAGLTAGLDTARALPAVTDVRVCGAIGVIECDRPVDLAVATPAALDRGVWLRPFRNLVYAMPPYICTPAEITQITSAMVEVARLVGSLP
The experiment in a line: biochemical. It is filed as biochemical.

Data set [1] has as its system M. tuberculosis H37Rv. The experiment in a line: microbe, parasite or virus in culture. The data set is classed as cell-based. The following applies: Mycobacterium tuberculosis, read-out: MIC90 in Sauton's medium.
Data set [2] deals with Chinese hamster ovary cell line (CHO). In words: Cytotoxicity assay. It is filed as cell-based. Conditions: at 50 μg/mL. The gist of the method:
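CHO cells were grown in DMEM with 10% FBS and 1X antibiotic-antimycotic, then seeded at 1×10^4 cells per well. They were exposed to the test compound at 1 μg/mL to 200 μg/mL for 48 h. 0.01% resazurin dye was then added to measure cell viability.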

For data set [3], the system named is M. tuberculosis H37Rv. It is filed as cell-based, Mycobacterium tuberculosis.

The term IC50 denotes the point on the concentration scale where inhibition reaches its midpoint. Low readings indicate higher potency, high ones lower potency. For the molecule `CC1(c2ccc(S(=O)(=O)c3ccccc3)cc2)OC(=O)C=CC1=O` (stereo not shown) [Compound A65, 6-methyl-6-[4-(phenylsulfonyl)phenyl]-2H-pyran-2,5(6H)-dione], the IC50 was 114 µM against M. tuberculosis BioA (IC50 (μM) BioA) and 114 µM at M. tuberculosis BioA (IC50 (μg/mL) BioA, mean ± SD). In the data set on M. tuberculosis H37Rv [1], the MIC90 amounted to 80 µg/mL (≈ 234 µM). The “Toxicity in CHO cell line” value in data set [2] is recorded as “moderate toxicity”.
`O=C(O)c1ccc(C=NNC(=O)c2cccc3ccccc23)cc1` [Compound X21]: the “Percent inhibition of BioA at 100 μg/mL” value on M. tuberculosis BioA is “weak inhibition; also recorded: poor inhibition”. In the data set with M. tuberculosis H37Rv [3], the “MIC90 (μM) for M. tuberculosis growth inhibition” value was determined as 7.86 µM and the “MIC90 (μg/mL) for M. tuberculosis growth inhibition” value worked out at 2.5 µg/mL.
